≈ marks a conversion by molar mass, not a printed value.

The target of series [1] is Human immunodeficiency virus type 1 reverse transcriptase (Human immunodeficiency virus 1, UniProt Q72547). Kind of series: Inhibition of HIV-1 reverse transcriptase assessed as inhibition of biotin-dUTP incorporation into wild type RT measured after 1 hr by ELISA.
A short description of series [2]: Inhibition of reverse transcriptase RES056 mutant in HIV-1 infected in human MT4 cells assessed as reduction in virus-induced cytopathic effect incubated for 5 days by MTT assay. The class given is cell-based. Particulars: Human immunodeficiency virus 1, MT4, 120 h. In a few lines:
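MT-4 cells were spun down, resuspended at 6 × 10^5 cells/mL and infected with 100–300 CCID50 of mutant HIV-1 (RES056 = K103N + Y181C). Serial 5-fold compound dilutions were tested in triplicate wells alongside mock-infected wells. After 5 days, viability was read by MTT at 540 and 690 nm using the median of three wells.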

Series [3] in a line: Selectivity index, ratio of CC50 for human MT4 cells to EC50 for antiviral activity against HIV IIIB. Particulars: read-out: Ratio CC50/EC50. The class given is toxicity. The essentials:
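SI is computed as CC50/EC50. […] Both used serial 5-fold dilutions in triplicate and were read by MTT after 5 days, taking the median absorbance of three wells.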

Series [4] deals with reverse transcriptase Y181C mutant (HIV-1). Kind of series: Inhibition of reverse transcriptase Y181C mutant in HIV-1 infected in human MT4 cells assessed as reduction in virus-induced cytopathic effect incubated for 5 days by MTT assay. Particulars: Human immunodeficiency virus 1, MT4, 120 h.
Series [5] relates to Human immunodeficiency virus 1. Kind of series: Antiviral activity against HIV-1 3B infected in human MT4 cells assessed as reduction in virus-induced cytopathic effect incubated for 5 days by MTT assay. The class given is functional, organism-based. The note with it: Human immunodeficiency virus 1, 3B, MT4, 120 h. The essentials:
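MT-4 cells resuspended at 6 × 10^5 cells/mL were infected with HIV-1 stock at 100–300 CCID50. Compounds were tested in serial 5-fold dilutions in triplicate wells. Viability was read by MTT after 5 days at 540 and 690 nm, using the median of three wells.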

A short description of series [6]: Cytotoxicity against human MT4 cells assessed as reduction in cell viability incubated for 5 days by MTT assay. Type of series: cell-based. Particulars: time 5 day. The essentials: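 Mock-infected MT-4 cells at 6 × 10^5 cells/mL were given serial 5-fold compound dilutions in triplicate wells alongside the infected series. After 5 days viability was read by MTT at 540 and 690 nm, using the median of three wells.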

Series [7] in a line: physchem. The note with it: water, pH 2.
A short description of series [8]: physchem. The note with it: water, pH 7.4.
Series [9] in a line: Solubility in water at pH 7 at 0.1 to 10 mg.

Consider `Cc1cc(/C=C/C#N)cc(C)c1Oc1nc(Nc2ccc(CN3CCN(S(C)(=O)=O)CC3)cc2)nc2ccsc12`, for which the half-inhibitory concentration (IC50) in series [1] came out at 0.139 µM. Moreover, the concentration giving a half-maximal response (EC50) in [2] is over 20.7 µM; in series [4] it was 5.64 µM; in [5] it was 0.391 µM. Also, in series [3], the selectivity ratio stood at 53. Also, in series [6], the cytotoxic concentration (CC50) at 120 h came out at 20.7 µM.

With `Cc1cc(/C=C/C#N)cc(C)c1Oc1nc(Nc2ccc(N3CCN(S(N)(=O)=O)CC3)cc2)nc2ccsc12`, the IC50 in series [1] came to 0.214 µM. For the same compound, the EC50 in series [2] was over 223 µM; in series [4] it was 2.25 µM; in series [5] it was 0.027 µM. In series [3], the selectivity ratio was over 8310. Also, in series [6], the CC50 at 120 h is over 223 µM.

As to `Cc1cc(/C=C/C#N)cc(C)c1Oc1nc(Nc2ccc(N3CCNCC3)cc2)nc2ccsc12`, the IC50 in series [1] amounted to 0.945 µM. In series [3], the selectivity ratio is 15. In series [5], the concentration for a half-maximal effect (EC50) was 0.387 µM. For the same compound, the CC50 at 120 h in series [6] was determined as 5.73 µM.

With `Cc1cc(/C=C/C#N)cc(C)c1Oc1nc(Nc2ccc(N3CCCC(N)C3)cc2)nc2sccc12` (stereo not given), the concentration for half-maximal inhibition (IC50) in [1] turned out to be 0.956 µM. In [3], the selectivity ratio is 10. In series [5], the EC50 amounted to 0.461 µM. The half-maximal cytotoxic concentration (CC50) at 120 h in series [6] turned out to be 4.61 µM.

For the compound `Cc1cc(/C=C/C#N)cc(C)c1Oc1nc(Nc2ccc(CN3CCN(S(N)(=O)=O)CC3)cc2)nc2sccc12`, in series [1], the IC50 was 0.299 µM. Moreover, the EC50 in series [2] came to 1.38 µM; in series [4], 0.045 µM; in [5], 0.008 µM. Also, the selectivity ratio in series [3] is over 26900. Also, the solubility in “physchem [7]” came out at 64.9 µg/mL (≈ 113 µM); in the series “physchem [8]” it was 38.9 µg/mL (≈ 67.6 µM); in [9], 49.3 µg/mL (≈ 85.6 µM). The CC50 at 120 h in [6] was over 218 µM.

`O=C1Nc2ccc(Cl)cc2[C@@](C#CC2CC2)(C(F)(F)F)O1` [EFAVIRENZ]: the results for the EC50 in series [2], in series [4] and in series [5] were 0.335 µM, 0.005 µM and 0.028 µM, respectively. In addition, in [6], the CC50 at 120 h was over 6.33 µM.

`Cc1cc(/C=C/C#N)cc(C)c1Oc1nc(Nc2ccc(N3CCN(S(C)(=O)=O)CC3)cc2)nc2sccc12`: in series [1], the half-inhibitory concentration (IC50) was determined as 0.239 µM. Also, the concentration giving a half-maximal response (EC50) in [2] was 175 µM; in [4], 42.7 µM; in series [5] it was 0.172 µM. In addition, in [3], the selectivity ratio is over 1300. Moreover, the CC50 at 120 h in [6] was over 222 µM.

On to `Cc1cc(/C=C/C#N)cc(C)c1Oc1nc(Nc2ccc(CN3CCN(S(N)(=O)=O)CC3)cc2)nc2ccsc12`, for which the IC50 in [1] was found to be 0.961 µM. Further, the EC50 came out at 1.91 µM in [2], 0.154 µM in series [4] and 0.007 µM in series [5]. For the same compound, the selectivity ratio in series [3] amounted to 19000. The results for the solubility (in the series “physchem [7]”; in the series “physchem [8]”; in series [9]) were 73.1 µg/mL (≈ 127 µM), 39.5 µg/mL (≈ 68.6 µM) and 49.7 µg/mL (≈ 86.3 µM), respectively. For the same compound, the CC50 at 120 h in series [6] was 145 µM.

For `Cc1cc(/C=C/C#N)cc(C)c1Oc1nc(Nc2ccc(N3CCN(S(N)(=O)=O)CC3)cc2)nc2sccc12`, the IC50 in series [1] worked out at 0.713 µM. For the same compound, the EC50 in series [2] stood at 196 µM; in series [4] it was 1.36 µM; in [5] it was 0.028 µM. In addition, the selectivity ratio in series [3] is over 7790. In [6], the CC50 at 120 h is over 223 µM.

Take `Cc1cc(/C=C/C#N)cc(C)c1Oc1nc(Nc2ccc(N3CCNCC3)cc2)nc2sccc12`: the IC50 in series [1] stood at 0.849 µM. In addition, the selectivity ratio in series [3] was 8. Besides, in series [5], the EC50 was found to be 0.584 µM. Besides, the CC50 at 120 h in series [6] is 4.74 µM.

`Cc1ccnc2c1NC(=O)c1cccnc1N2C1CC1` [NEVIRAPINE]: the EC50 in [2] was over 15 µM; in series [4] it was 5.05 µM; in [5] it was 0.15 µM. The CC50 at 120 h in series [6] is over 15 µM.

Take `Cc1cc(/C=C/C#N)cc(C)c1Oc1nc(Nc2ccc(CN3CCNCC3)cc2)nc2sccc12`: the IC50 in series [1] turned out to be 0.151 µM. In addition, the selectivity ratio in [3] was determined as 94. For the same compound, the EC50 in [5] was 0.042 µM. Further, the CC50 at 120 h in series [6] is 4.03 µM.

Consider `Cc1cc(/C=C/C#N)cc(C)c1Oc1nc(Nc2ccc(N3CCCC(NS(C)(=O)=O)C3)cc2)nc2sccc12` (stereo not given), for which the half-maximal inhibitory concentration (IC50) in [1] was determined as 1.02 µM. The EC50 in series [2] is 16.5 µM; in series [4], 14 µM; in [5], 1.43 µM. The selectivity ratio in [3] was 78. For the same compound, the CC50 at 120 h in series [6] came out at 112 µM.

Regarding `Cc1cc(/C=C/C#N)cc(C)c1Oc1nc(Nc2ccc(CN3CCN(S(C)(=O)=O)CC3)cc2)nc2sccc12`, the IC50 in series [1] is 0.103 µM. For the same compound, the values for the EC50 in series [2], in series [4] and in series [5] were 18.8 µM, 1.27 µM and 0.036 µM, respectively. Moreover, the selectivity ratio in [3] was 3560. In series [6], the 50% cytotoxic concentration (CC50) at 120 h stood at 131 µM.

Consider `Cc1cc(/C=C/C#N)cc(C)c1Oc1nc(Nc2ccc(N3CCCC(N)C3)cc2)nc2ccsc12` (stereo not given), for which, in [1], the IC50 was determined as 1.58 µM. Also, the selectivity ratio in series [3] was 5. Besides, the EC50 in series [5] amounted to 0.815 µM. Also, the CC50 at 120 h in series [6] turned out to be 3.82 µM.

Regarding `Cc1cc(C#N)cc(C)c1Oc1nc(Nc2ccc(C#N)cc2)nc(N)c1Br` [ETRAVIRINE], the EC50 was determined as 0.06 µM in series [2] and 0.015 µM in [4]. Further, the solubility (in “physchem [8]”; in series [9]) was under 1 µg/mL each time. The CC50 at 120 h in [6] was over 4.59 µM.

Regarding `Cc1cc(/C=C/C#N)cc(C)c1Oc1nc(Nc2ccc(N3CCCC(NS(N)(=O)=O)C3)cc2)nc2ccsc12` (stereo not given), the half-maximal inhibitory concentration (IC50) in series [1] stood at 2.41 µM. The EC50 was over 218 µM in series [2], 3.64 µM in series [4] and 0.059 µM in series [5]. In addition, the selectivity ratio in [3] was over 3630. Moreover, the CC50 at 120 h in series [6] was over 218 µM.

Regarding `Cc1cc(/C=C/C#N)cc(C)c1Oc1nc(Nc2ccc(N3CCCC(NS(C)(=O)=O)C3)cc2)nc2ccsc12` (stereo not given), the half-maximal inhibitory concentration (IC50) in series [1] worked out at 0.775 µM. Besides, the EC50 in [2] was over 217 µM; in [4], 43.4 µM; in series [5], 0.45 µM. In addition, the selectivity ratio in series [3] is over 434. Further, the CC50 at 120 h in series [6] was over 217 µM.

For `Cc1cc(/C=C/C#N)cc(C)c1Oc1nc(Nc2ccc(N3CCCC(NS(N)(=O)=O)C3)cc2)nc2sccc12` (stereo not given), the IC50 in [1] came out at 4.79 µM. The concentration for a half-maximal effect (EC50) in series [2] was over 218 µM; in [4], 7.53 µM; in series [5] it was 0.126 µM. Moreover, the selectivity ratio in [3] is over 1730. Besides, the CC50 at 120 h in [6] is over 218 µM.

Turning to `Cc1cc(/C=C/C#N)cc(C)c1Oc1nc(Nc2ccc(N3CCN(S(C)(=O)=O)CC3)cc2)nc2ccsc12`, in [1], the IC50 was found to be 0.211 µM. Besides, the EC50 in [2] was over 11.5 µM; in series [4], 4.53 µM; in [5], 0.027 µM. Further, in series [3], the selectivity ratio came out at 428. Also, the CC50 at 120 h in series [6] is 11.5 µM.

As for `Cc1cc(/C=C/C#N)cc(C)c1Oc1nc(Nc2ccc(CN3CCNCC3)cc2)nc2ccsc12`, in series [1], the IC50 came out at 0.707 µM. Further, the selectivity ratio in series [3] worked out at 18. Moreover, the EC50 in [5] was found to be 0.216 µM. Besides, the CC50 at 120 h in [6] is 3.97 µM.

Values taken from ChEMBL document CHEMBL4732197, “Identification of novel potent HIV-1 inhibitors by exploiting the tolerant regions of the NNRTIs binding pocket” (Eur J Med Chem, 2021).
